Consider 8 molecules from PubChem BioAssay AID624025 (Broad Institute, 2012).

SMILES strings stand for the structures. Values joined by “and” are separate entries in the source; they are usually repeats but may differ in a detail not shown here. Identical values can stand only once. Active and inactive are the calls of the source.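 The calls were made as follows: active = compounds whose fitted half-maximal growth inhibition dose lies at or below twice the top tested dose; inconclusive = flat curve with 30 to 70% growth loss, or bad fit; inactive = the rest.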

For the first test, the system named is S. cerevisiae growth in glucose, OD600, 48 h. Put plainly: yeast proliferation reduction, glucose carbon source – OD600, powder samples, set 4, dose response (AID 624025).
Conditions: not given
In short, it runs like this: (§1)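 Timing – 48 h at 30 °C without shaking · Material – S. cerevisiae yeast · Controls – amphotericin B 10 µM positive control · Buffer or medium – CSM-glucose medium · Dosing – compounds added to wells by pin transfer · Technique – OD600 absorbance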
For orientation: AC50 means the concentration giving half of the maximal activity seen. Regarding `CC1/C=C/C=C\C=C\C=C\C=C\C=C\C=C\C(O[C@H]2OC(C)C(O)C(N)C2O)CC2OC(O)(CC(O)CC(O)C(O)CCC(O)CC(O)CC(=O)OC(C)C(C)C1O)CC(O)C2C(=O)O` (stereo partly drawn), the concentration at half-maximal activity (AC50) was 527 nM.

System in the next test: not listed separately
Described as above. Particulars: S. cerevisiae growth in glucose, OD600, 48 h; at 3 µM (top of the series). In short, it runs like this:
as §1
As to `CCOC(=O)N1C(=O)C2(CCCCC2)N(c2ccc(C#N)cc2)C1=S`, the activity change, negative = inhibition was -20.2% (inactive).
On the same count and under the same terms, the same measure for `CCOC(=O)N1C(=O)C2(CCCCC2)N(c2ccccc2)C1=S`: -5.67% (inactive).
The same measure, in the same setting: the same measure for `C/C=C/[C@@H]1[C@H]2C[C@@H](C)CC[C@@H]2C(C)=C[C@H]1C(=O)c1c(O)c(-c2ccc(O)cc2)c[nH]c1=O`: -15.3% (inactive); for `CCOC(=O)N1C(=O)C2(CCCCC2)N(c2ccc(C)cc2)C1=S`: -14.8% (inactive) and -15% (inactive); for `CCOC(=O)N1C(=O)C2(CCCCC2)N(c2ccc(F)cc2)C1=S`: -7.11% (inactive).
Still for that read-out and setting: under `CCOC(=O)N1C(=O)C2(CCCCC2)N(c2cccc(C)c2)C1=S` stands -12.2% (inactive).
As for `CCOC(=O)N1C(=O)C2(CCCCC2)N(c2ccc(Cl)cc2)C1=S`, the activity change, negative = inhibition is 0.052% (inactive).
